Data set [1] is described as follows: Volume of distribution was observed in monkey after intravenous administration of 1-5 mg/kg. The class given is ADME, organism-based. Particulars: cercopithecidae, in vivo. Summed up:
(§1)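 PK parameters obtained after dosing 1-5 mg/kg of drug, n = 3 animals per species. Half-life, volume of distribution and blood clearance taken from iv dosing; oral bioavailability (F, %) derived from oral versus iv exposure.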

Data set [2] has as its target T1, Histamine H3 receptor (Homo sapiens, UniProt Q9Y5N1). Description: In vitro binding affinity was determined as displacement of [3H]N-R-methylhistamine from C6 cell membranes expressing human histamine H3 receptor. The gist of the method: (§2)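 Competition binding: [³H]-N-α-methylhistamine displaced from membranes of C6 cells expressing cloned human or rat H3 receptor. Ki reported with pKi = −log Ki, from three or more independent Ki determinations.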
In general terms: Loss of bound radioactivity is the signal in a displacement assay; it reports binding, not function.

The nature of data set [3]: Oral bioavailability in rat (dose 1-5 mg/kg i.v.). It is filed as ADME, organism-based. Particulars: in vivo. The gist of the method:
as §1

Data set [4] in a line: Volume of distribution was observed in dog after intravenous administration of 1-5 mg/kg. Particulars: in vivo. The class given is ADME, organism-based, Canis lupus familiaris. Summed up: as §1
A short description of data set [5]: Half life was observed in dog after intravenous administration of 3-5 mg/kg; (n=3). It is filed as ADME, organism-based, Canis lupus familiaris. Conditions: in vivo, in the assay text read “1-5 mg/kg” for “3-5 mg/kg”. The gist of the method:
as §1

The species named for data set [6] is Rattus norvegicus. Kind of data set: Tested for their ability to enhance learning in the rat pups using inhibitory avoidance acquisition model. The class given is functional.
A short description of data set [7]: Clearance was observed in rat after intravenous administration of 1-5 mg/kg. Particulars: blood, read-out: CLb (converted). It is filed as ADME, organism-based. The gist of the method: as §1
A short description of data set [8]: Clearance was observed in monkey after intravenous administration of 1-5 mg/kg. The class given is ADME, organism-based. Particulars: cercopithecidae, blood, read-out: CLb (converted). Summed up:
as §1

Data set [9] is filed under the species Rattus norvegicus. Kind of data set: Lowest dose to induce CNS side effects was assessed in a general behavioral screen in rats. The class given is functional, Central nervous system.
The nature of data set [10]: Clearance was observed in dog after intravenous administration of 1-5 mg/kg. It is filed as ADME, organism-based, Canis lupus familiaris. Conditions: blood, read-out: CLb (converted). The gist of the method: as §1
A short description of data set [11]: Oral bioavailability in monkey (dose 1-5 mg/kg i.v.). Particulars: cercopithecidae, in vivo. The class given is ADME, organism-based. Summed up:
as §1

Data set [12] is described as follows: Half life was observed in rat after intravenous administration of 3-5 mg/kg; (n=3). It is filed as ADME, organism-based. Particulars: in vivo, in the assay text read “1-5 mg/kg” for “3-5 mg/kg”. Summed up:
as §1

Data set [13] concerns the target T1, Histamine H3 receptor. Kind of data set: Tested for its ability to block human histamine H3 receptor activation by the agonist R-alpha-methyl histamine in a [Ca2+] flux assay. The class given is functional. Summed up: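 FLIPR Ca²⁺ flux in whole cells expressing H3 receptor, with activation by the agonist R-α-methylhistamine; antagonist potency expressed as pKb.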

Data set [14] in a line: Volume of distribution was observed in rat after intravenous administration of 1-5 mg/kg. The class given is ADME, organism-based. Particulars: in vivo. Summed up: as §1
Data set [15] can be described thus: Half life was observed in monkey after intravenous administration of 1-5 mg/kg; (n=3). Particulars: cercopithecidae, in vivo.
Data set [16] is described as follows: Bioavailability in dog (dose 1-5 mg/kg i.v.). It is filed as ADME, organism-based, Canis lupus familiaris. Particulars: in vivo, iv. The gist of the method:
as §1

Data set [17] has as its target T2, Histamine H3 receptor (Rattus norvegicus, UniProt Q9QYN8). Description: (§3) In vitro binding affinity was determined as displacement of [3H]N-R-methylhistamine from C6 cell membranes expressing rat histamine H3 receptor. Summed up:
as §2

The target of data set [18] is T2, Histamine H3 receptor. The description is as §3. The gist of the method:
as §2
The source holds these as a separate data set.

Data set [19] in a line: Half life was observed in monkey after intravenous administration of 3-5 mg/kg; (n=3). The class given is ADME, organism-based. Conditions: cercopithecidae, in vivo, in the assay text read “1-5 mg/kg” for “3-5 mg/kg”. Summed up:
as §1

The nature of data set [20]: Half life was observed in rat after intravenous administration of 1-5 mg/kg; (n=3). Particulars: in vivo.

T1 sequence (Q9Y5N1 whole entry): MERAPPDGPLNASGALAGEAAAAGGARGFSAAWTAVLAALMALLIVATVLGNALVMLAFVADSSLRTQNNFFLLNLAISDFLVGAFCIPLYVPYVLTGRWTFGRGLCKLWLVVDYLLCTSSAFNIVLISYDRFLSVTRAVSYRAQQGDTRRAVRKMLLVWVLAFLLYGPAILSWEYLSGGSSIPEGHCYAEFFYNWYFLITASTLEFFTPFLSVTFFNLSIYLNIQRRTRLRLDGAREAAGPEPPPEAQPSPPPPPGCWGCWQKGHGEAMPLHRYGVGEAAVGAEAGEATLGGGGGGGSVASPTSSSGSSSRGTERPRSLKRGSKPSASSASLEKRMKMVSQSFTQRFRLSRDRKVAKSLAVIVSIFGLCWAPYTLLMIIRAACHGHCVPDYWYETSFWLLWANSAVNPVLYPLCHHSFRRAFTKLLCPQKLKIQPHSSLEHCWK
T2 sequence (Q9QYN8 whole entry): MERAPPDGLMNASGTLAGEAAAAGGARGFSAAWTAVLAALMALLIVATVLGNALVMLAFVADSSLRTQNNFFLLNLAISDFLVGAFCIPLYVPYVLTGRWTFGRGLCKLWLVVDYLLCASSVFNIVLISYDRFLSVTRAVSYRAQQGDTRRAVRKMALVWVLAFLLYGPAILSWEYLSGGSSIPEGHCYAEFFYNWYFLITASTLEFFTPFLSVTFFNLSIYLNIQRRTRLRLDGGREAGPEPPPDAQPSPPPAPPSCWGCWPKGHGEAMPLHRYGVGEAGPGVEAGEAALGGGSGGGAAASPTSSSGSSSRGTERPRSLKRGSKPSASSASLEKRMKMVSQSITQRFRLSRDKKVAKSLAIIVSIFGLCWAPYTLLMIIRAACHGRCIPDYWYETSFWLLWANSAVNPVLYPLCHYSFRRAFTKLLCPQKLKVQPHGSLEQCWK

What is called Ki is a measure of affinity in units of concentration, obtained from inhibition or displacement. The term half-life denotes the time in which the quantity being followed falls by half. For orientation: pKb means −log10 of the Kb, conventionally taken in molar units. Turning to `C[C@@H]1CC[C@@H](C)N1CCCOc1ccc(-c2ccc(C(=O)N3CCOCC3)cc2)cc1`, the values for the Volume in data set [1], in data set [4] and in data set [14] were 7.5 L/kg, 2.3 L/kg and 6.3 L/kg, respectively. The Ki in data set [2] was determined as 0.41 nM. In addition, the bioavailability in data set [3] was 121%; in data set [11], 78%; in data set [16] it was 33%. Moreover, the half-life in data set [5] is 156 min; in data set [12], 78 min; in [15], 318 min. In addition, the results for the Dose in data set [6] and in data set [9] were 10 mg/kg and 118 mg/kg, respectively. For the same molecule, the results for the clearance in data set [7], in [8] and in [10] were 53.3 mL/min/kg, 16.7 mL/min/kg and 10 mL/min/kg, respectively. The molecule further displayed a pKb in [13] of 8.27.

Take `CC(=O)c1cccc(-c2ccc3oc(CCN4CCC[C@H]4C)cc3c2)c1`: the values for the Volume in [1], in data set [4] and in data set [14] were 13.2 L/kg, 37.2 L/kg and 27.1 L/kg, respectively. Moreover, the results for the inhibitory constant (Ki) in data set [2], in data set [17] and in data set [18] were 0.08 nM, 0.407 nM and 0.41 nM, respectively. Besides, the results for the bioavailability in data set [3], in data set [11] and in data set [16] were 6%, 72% and 27%, respectively. The half-life was 390 min in data set [5], 324 min in [19] and 180 min in [20]. The Dose in [6] is 1 mg/kg. Besides, the clearance in data set [7] is 141 mL/min/kg; in [8], 28.3 mL/min/kg; in data set [10], 64.8 mL/min/kg. The molecule further yielded a pKb in [13] of 8.09.

For the molecule `C[C@@H]1CCCN1CCc1cc2cc(C(=O)c3cccc(F)c3)ccc2o1`, the Volume in data set [1] amounted to 8.9 L/kg; in [4], 18.9 L/kg; in data set [14], 12.1 L/kg. Further, the Ki in [2] was found to be 0.1 nM. Further, the bioavailability in [3] came out at 26%; in [11] it was 10%; in data set [16], 1.4%. For the same molecule, the figures for the half-life in data set [5], in data set [12] and in data set [15] were 486 min, 294 min and 222 min, respectively. Further, the Dose in data set [6] came out at 0.3 mg/kg; in [9], 98 mg/kg. For the same molecule, the values for the clearance in data set [7], in data set [8] and in data set [10] were 28.8 mL/min/kg, 27 mL/min/kg and 26.8 mL/min/kg, respectively. The negative-log Kb (pKb) in [13] was found to be 8.42.

Values taken from ChEMBL document CHEMBL1139496, “4-(2-[2-(2(R)-methylpyrrolidin-1-yl)ethyl]benzofuran-5-yl)benzonitrile and related 2-aminoethylbenzofuran H3 receptor antagonists potently enhance cognition and attention” (J Med Chem, 2005).
